Test results reported in ChEMBL document CHEMBL1143905, “Synthesis of barbiturate-based methionine aminopeptidase-1 inhibitors” (Bioorg Med Chem Lett, 2008).

Assay: Inhibition of Escherichia coli methionine aminopeptidase 1
Method in brief: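 Coupled chromogenic assay at room temperature: 50 mM HEPES pH 7.5, 100 μM CoCl2, 400 μM Met-Pro-pNA substrate, 0.25–4.0 μM MetAP-1 enzyme, 10–25 μM proline aminopeptidase as coupling enzyme, varying inhibitor concentrations. pNA release read at 405 nm. Ki obtained by non-linear regression assuming a competitive steady-state model.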

SMILES	Ki [µM]
COc1ccc(C=C2C(=O)N(C)C(=O)N(C)C2=O)cc1	> 100
CN1C(=O)C(=C/C=C/c2ccc(N(C)C)cc2)C(=O)N(C)C1=O	> 100
CN1C(=O)C(=Cc2ccc(O)cc2)C(=O)N(C)C1=O	> 100
O=C1NC(=O)C(=Cc2cccc([N+](=O)[O-])c2)C(=O)N1	29
O=C1NC(=S)NC(=O)C1=Cc1ccccc1	> 100
O=C1NC(=S)NC(=O)C1=Cc1ccc(F)cc1	> 100
CN1C(=O)C(=Cc2ccc([N+](=O)[O-])cc2)C(=O)N(C)C1=O	> 100
COc1ccc(C=C2C(=O)NC(=S)NC2=O)cc1	87
CN1C(=O)C(=Cc2ccccc2)C(=O)N(C)C1=O	> 100
O=C1NC(=O)C(=C/C=C/c2ccccc2)C(=O)N1	12
O=C1NC(=S)NC(=O)C1=Cc1cccc([N+](=O)[O-])c1	> 100
O=C1NC(=S)NC(=O)C1=Cc1ccc([N+](=O)[O-])cc1	> 100
CN1C(=O)C(=Cc2ccc(N(C)C)cc2)C(=O)N(C)C1=O	> 100
O=C1NC(=S)NC(=O)C1=Cc1ccc(C(=O)O)cc1	> 100
O=C1NC(=O)C(=Cc2ccc(F)cc2)C(=O)N1	89
O=C1NC(=O)C(=Cc2ccc(O)cc2)C(=O)N1	4
O=C1NC(=O)C(=Cc2ccc(C(=O)O)cc2)C(=O)N1	335
COc1ccc(C=C2C(=O)NC(=O)NC2=O)cc1	25
CN(C)c1ccc(/C=C/C=C2C(=O)NC(=O)NC2=O)cc1	0.05
CN1C(=O)C(=Cc2ccc(F)cc2)C(=O)N(C)C1=O	> 100
O=C1NC(=S)NC(=O)C1=Cc1ccc(O)cc1	> 100
CN1C(=O)C(=Cc2ccc(C(=O)O)cc2)C(=O)N(C)C1=O	> 100
O=C1NC(=S)NC(=O)C1=C/C=C/c1ccccc1	> 100
CN1C(=O)C(=Cc2cccc([N+](=O)[O-])c2)C(=O)N(C)C1=O	> 100
CN(C)c1ccc(/C=C/C=C2C(=O)NC(=S)NC2=O)cc1	17
CN1C(=O)C(=C/C=C/c2ccccc2)C(=O)N(C)C1=O	> 100
CN(C)c1ccc(C=C2C(=O)NC(=S)NC2=O)cc1	> 100
O=C1NC(=O)C(=Cc2ccccc2)C(=O)N1	517
CN(C)c1ccc(C=C2C(=O)NC(=O)NC2=O)cc1	13
O=C1NC(=O)C(=Cc2ccc([N+](=O)[O-])cc2)C(=O)N1	105
